Measurements from ChEMBL document CHEMBL1649147, “Antistaphylococcal activity of dihydrophthalazine antifolates, a family of novel antibacterial drugs” (2009).
Converted amounts (≈) assume the structure as drawn.

What was measured:
Staphylococcus aureus [1] = assay: Antibacterial activity against Tmp-susceptible Staphylococcus aureus by agar dilution method; assay type: functional
How it was run: (§1)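 MICs by agar dilution on Mueller-Hinton agar following CLSI guidelines. S. aureus ATCC 29213 and E. faecalis ATCC 29212 were run as quality controls with each set, and test-strain MICs were kept only if control MICs fell within acceptable ranges.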

Staphylococcus aureus [2] = assay: Antibacterial activity against methicillin-resistant Staphylococcus aureus by agar dilution method; assay type: functional
How it was run: (§2)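 Agar dilution on Mueller-Hinton agar per CLSI guidelines. S. aureus ATCC 29213 and E. faecalis ATCC 29212 were run with each set, and test MICs were accepted only when the control strains fell within acceptable ranges.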

Staphylococcus aureus [3] = assay: Antibacterial activity against methicillin-susceptible Staphylococcus aureus by agar dilution method; assay type: functional; how it was run: as §2
Staphylococcus aureus [4] = assay: Antibacterial activity against Tmp-resistant Staphylococcus aureus by agar dilution method; assay type: functional; how it was run: as §1
[5] = test system: Staphylococcus epidermidis; assay: Antibacterial activity against methicillin-resistant, vancomycin-intermediate coagulase-negative Staphylococcus epidermidis 225 by agar dilution method; assay type: functional; how it was run: as §2
Staphylococcus aureus [6] = assay: Antibacterial activity against vancomycin-resistant Staphylococcus aureus VRS1 by broth macrodilution method; assay type: functional
How it was run: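 Michigan VRSA strain, one of 12 staphylococci later used in time-kill studies. MIC was determined by broth macrodilution and reported in μg/ml.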

[7] = test system: coagulase-negative staphylococci; assay: Antibacterial activity against Tmp-resistant coagulase-negative staphylococci by agar dilution method
[8] = test system: coagulase-negative staphylococci; assay: Antibacterial activity against methicillin-susceptible coagulase-negative staphylococci by agar dilution method
Staphylococcus aureus [9] = assay: Antibacterial activity against methicillin-resistant and vancomycin-resistant Staphylococcus aureus VRS1 by agar dilution method; assay type: functional; how it was run: as §2
[10] = test system: Staphylococcus epidermidis; assay: Antibacterial activity against methicillin-resistant, vancomycin-intermediate coagulase-negative Staphylococcus epidermidis 225 after 50 passages by agar dilution method; assay type: functional
How it was run: (§3)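 Daily serial passage for up to 50 days at 35°C for 24 h in 1 ml MHB. […] Each transfer used 10 µl from the tube nearest the MIC (1–2 dilutions below) with the same turbidity as the drug-free control. […] MICs were measured by agar dilution, with changes given as log2 steps.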

[11] = test system: coagulase-negative staphylococci; assay: Antibacterial activity against methicillin-resistant coagulase-negative staphylococci by agar dilution method
[12] = test system: Staphylococcus epidermidis; assay: Antibacterial activity against methicillin-resistant coagulase-negative Staphylococcus epidermidis 225 by broth macrodilution method; assay type: functional
Staphylococcus aureus [13] = assay: Antibacterial activity against methicillin-susceptible, vancomycin-intermediate Staphylococcus aureus 505 after 50 passages by agar dilution method; assay type: functional; how it was run: as §3
[14] = test system: coagulase-negative staphylococci; assay: Antibacterial activity against Tmp-susceptible coagulase-negative staphylococci by agar dilution method
[15] = test system: Staphylococcus epidermidis; assay: Antibacterial activity against methicillin-resistant coagulase-negative Staphylococcus epidermidis 074 by broth macrodilution method; assay type: functional
[16] = test system: Staphylococcus epidermidis; assay: Antibacterial activity against methicillin-susceptible coagulase-negative Staphylococcus epidermidis 051 after 50 passages by agar dilution method; assay type: functional
How it was run: (§4)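 Daily serial passage for up to 50 days at 35°C for 24 h in 1 ml MHB. Each transfer used 10 µl from the tube nearest the MIC (1–2 dilutions below) with the same turbidity as the drug-free control. MICs were measured by agar dilution, with changes given as log2 steps.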

Staphylococcus aureus [17] = assay: microbe, parasite or virus in culture; settings: 505
Staphylococcus aureus [18] = assay: Antibacterial activity against Tmp-susceptible coagulase-negative Staphylococcus aureus by agar dilution method; assay type: functional; how it was run: as §1
[19] = test system: Staphylococcus epidermidis; assay: Antibacterial activity against methicillin-susceptible coagulase-negative Staphylococcus epidermidis 051 by broth macrodilution method; assay type: functional
[20] = test system: Staphylococcus epidermidis; assay: Antibacterial activity against methicillin-resistant, Linezolid non-susceptible coagulase-negative Staphylococcus epidermidis 345 after 50 passages by agar dilution method; assay type: functional; how it was run: as §4
[21] = test system: Staphylococcus epidermidis; assay: Antibacterial activity against methicillin-susceptible coagulase-negative Staphylococcus epidermidis 057 by broth macrodilution method; assay type: functional
Staphylococcus aureus [22] = assay: Antibacterial activity against methicillin-susceptible, vancomycin-intermediate Staphylococcus aureus 505 by broth macrodilution method; assay type: functional
[23] = test system: Staphylococcus epidermidis; assay: Antibacterial activity against methicillin-resistant coagulase-negative Staphylococcus epidermidis 197 after 50 passages by agar dilution method; assay type: functional; how it was run: as §4
Staphylococcus aureus [24] = assay: Antibacterial activity against methicillin-susceptible Staphylococcus aureus ATCC 29213 after 50 passages by agar dilution method; assay type: functional; settings: ATCC29213; how it was run: as §3
[25] = test system: Staphylococcus epidermidis; assay: Antibacterial activity against methicillin-resistant coagulase-negative Staphylococcus epidermidis 197 by broth macrodilution method; assay type: functional
Staphylococcus aureus [26] = assay: Antibacterial activity against methicillin-resistant Staphylococcus aureus ATCC 43300 by broth macrodilution method; assay type: functional; settings: ATCC43300
[27] = test system: Staphylococcus epidermidis; assay: Antibacterial activity against methicillin-resistant, Linezolid non-susceptible coagulase-negative Staphylococcus epidermidis 345 by agar dilution method; assay type: functional
Staphylococcus aureus [28] = assay: Antibacterial activity against methicillin-susceptible Staphylococcus aureus 505 by broth macrodilution method; assay type: functional
Staphylococcus aureus [29] = assay: Antibacterial activity against methicillin-resistant Staphylococcus aureus 507 by broth macrodilution method; assay type: functional
Staphylococcus aureus [30] = assay: Antibacterial activity against methicillin-resistant Staphylococcus aureus 145 by broth macrodilution method; assay type: functional
Staphylococcus aureus [31] = assay: Antibacterial activity against methicillin-susceptible Staphylococcus aureus ATCC 29213 by broth macrodilution method; assay type: functional; settings: ATCC29213
[32] = test system: Staphylococcus epidermidis; assay: Antibacterial activity against methicillin-resistant coagulase-negative Staphylococcus epidermidis 345 by broth macrodilution method; assay type: functional
[33] = test system: Staphylococcus epidermidis; assay: Antibacterial activity against methicillin-susceptible coagulase-negative Staphylococcus epidermidis 057 after 10 passages by agar dilution method; assay type: functional; how it was run: as §3

CN[C@H](CC(C)C)C(=O)N[C@H]1C(=O)N[C@@H](CC(N)=O)C(=O)N[C@H]2C(=O)N[C@H]3C(=O)N[C@H](C(=O)N[C@H](C(=O)O)c4cc(O)cc(O)c4-c4cc3ccc4O)[C@H](O)c3ccc(c(Cl)c3)Oc3cc2cc(c3O[C@@H]2O[C@H](CO)[C@@H](O)[C@H](O)[C@H]2O[C@H]2C[C@](C)(N)[C@H](O)[C@H](C)O2)Oc2ccc(cc2Cl)[C@H]1O [VANCOMYCIN]
MIC50 (Staphylococcus aureus [1]): 1 µg/mL (≈ 0.69 µM) | MIC90 (Staphylococcus aureus [1]): 2 µg/mL (≈ 1.38 µM) | MIC50 (Staphylococcus aureus [2]): 1 µg/mL (≈ 0.69 µM) | MIC90 (Staphylococcus aureus [2]): 2 µg/mL (≈ 1.38 µM) | MIC50 (Staphylococcus aureus [3]): 1 µg/mL (≈ 0.69 µM) | MIC90 (Staphylococcus aureus [3]): 2 µg/mL (≈ 1.38 µM) | MIC50 (Staphylococcus aureus [4]): 1 µg/mL (≈ 0.69 µM) | MIC90 (Staphylococcus aureus [4]): 4 µg/mL (≈ 2.76 µM) | MIC [5]: 8 µg/mL (≈ 5.52 µM) | MIC (Staphylococcus aureus [6]): > 256 µg/mL | MIC50 [7]: 2 µg/mL (≈ 1.38 µM) | MIC90 [7]: 2 µg/mL (≈ 1.38 µM) | MIC90 [8]: 2 µg/mL (≈ 1.38 µM) | MIC (Staphylococcus aureus [9]): > 32 µg/mL | MIC [10]: 16 µg/mL (≈ 11 µM) | MIC50 [11]: 2 µg/mL (≈ 1.38 µM) | MIC90 [11]: 2 µg/mL (≈ 1.38 µM) | MIC [12]: 8 µg/mL (≈ 5.52 µM) | MIC (Staphylococcus aureus [13]): 8 µg/mL (≈ 5.52 µM) | MIC50 [14]: 1 µg/mL (≈ 0.69 µM) | MIC90 [14]: 2 µg/mL (≈ 1.38 µM)

CCC[C@@H]1C[C@@H](C(=O)N[C@@H]([C@H]2O[C@H](SC)[C@H](O)[C@@H](O)[C@H]2O)[C@H](C)Cl)N(C)C1 [CLINDAMYCIN]
MIC [15]: 0.25 µg/mL (≈ 0.588 µM) | MIC50 (Staphylococcus aureus [1]): > 32 µg/mL | MIC90 (Staphylococcus aureus [1]): > 32 µg/mL | MIC [16]: 4 µg/mL (≈ 9.41 µM) | MIC (Staphylococcus aureus [17]): > 128 µg/mL | MIC (Staphylococcus aureus [18]): ≤ 0.06 µg/mL | MIC50 (Staphylococcus aureus [3]): 0.125 µg/mL (≈ 0.294 µM) | MIC90 (Staphylococcus aureus [3]): > 32 µg/mL | MIC [19]: 0.125 µg/mL (≈ 0.294 µM) | MIC [20]: 4 µg/mL (≈ 9.41 µM) | MIC [21]: 0.125 µg/mL (≈ 0.294 µM) | MIC (Staphylococcus aureus [22]): 0.125 µg/mL (≈ 0.294 µM) | MIC [5]: > 32 µg/mL | MIC [23]: 2 µg/mL (≈ 4.71 µM) | MIC (Staphylococcus aureus [6]): > 512 µg/mL | MIC50 [7]: 2 µg/mL (≈ 4.71 µM) | MIC [8]: 0.125 µg/mL (≈ 0.294 µM) | MIC90 [8]: 0.125 µg/mL (≈ 0.294 µM) | MIC (Staphylococcus aureus [9]): > 32 µg/mL | MIC (Staphylococcus aureus [24]): 32 µg/mL (≈ 75.3 µM) | MIC [25]: 0.125 µg/mL (≈ 0.294 µM) | MIC50 [11]: 0.25 µg/mL (≈ 0.588 µM) | MIC (Staphylococcus aureus [26]): > 32 µg/mL | MIC [12]: > 128 µg/mL | MIC [27]: 2 µg/mL (≈ 4.71 µM) | MIC (Staphylococcus aureus [28]): 0.125 µg/mL (≈ 0.294 µM) | MIC (Staphylococcus aureus [29]): 512 µg/mL (≈ 1200 µM) | MIC (Staphylococcus aureus [30]): > 32 µg/mL | MIC50 [14]: 0.125 µg/mL (≈ 0.294 µM) | MIC90 [14]: > 32 µg/mL | MIC (Staphylococcus aureus [31]): 0.125 µg/mL (≈ 0.294 µM) | MIC [32]: 1 µg/mL (≈ 2.35 µM) | MIC [33]: > 128 µg/mL
